Only some compounds are listed: those with a hit (about 0.75% of all), similar ones and a draw of the others.
p47phox inh: inhibitors of human p47phox binding. p47phox/p22phox peptide binding, fluorescence polarization, 2 h. actives 0.53% (n = 220,000). AID 1274. inhibition, % at 24.7 µM;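 active = inhibition above about 30%, limit read from the data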;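 note: 0% = p47phox with labelled peptide and 100% = labelled peptide alone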
MDM2 E3 inh: Mdm2 E3 ligase (human) inhibition; Q00987; cell-based MDM2 ubiquitination luciferase reporter, 2 h; 0 = plate control, 100 = twice control, blank-subtracted; signal enhancement, % at 5 µM; actives 0.11% (n = 210,000); AID 1230;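 active = signal enhancement of 30% or more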;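 note: luminescence tracks abundance of the self-degrading MDM2-luciferase fusion protein; higher signal means inhibition of MDM2 E3 ligase activity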
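Timing – 2 h compound exposure at 37 °C · Assay system – mammalian cells stably expressing self-ubiquitinating, self-degrading MDM2 E3–luciferase fusion · Amount – 2000 cells seeded into each well · Measure – % luminescence enhancement versus blank-corrected plate control mean · Measured by – SteadyLite luminescence, 15 min reagent step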
Tb hexokinase: blocks Trypanosoma brucei hexokinase 1 activity; recombinant TbHK1, G6PDH-coupled NADH A340; inhibition, % at 10 µM; actives 0.11% (n = 220,000);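 active = inhibition of 50% or more in the single-dose primary screen; inactive = inhibition below 50%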
Rad51 HR inh: blocks human Rad51 in homologous recombination. hRad51 DNA strand exchange, fluorescence dequenching. Q06609. inhibition, % at 10 µM. actives 0.085% (n = 200,000);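 active = inhibition above 40% at the single screening dose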;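 note: 0% = DMSO control wells and 100% = blanks with heterologous ssDNA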
Target sequence (Q06609 whole entry, looked up): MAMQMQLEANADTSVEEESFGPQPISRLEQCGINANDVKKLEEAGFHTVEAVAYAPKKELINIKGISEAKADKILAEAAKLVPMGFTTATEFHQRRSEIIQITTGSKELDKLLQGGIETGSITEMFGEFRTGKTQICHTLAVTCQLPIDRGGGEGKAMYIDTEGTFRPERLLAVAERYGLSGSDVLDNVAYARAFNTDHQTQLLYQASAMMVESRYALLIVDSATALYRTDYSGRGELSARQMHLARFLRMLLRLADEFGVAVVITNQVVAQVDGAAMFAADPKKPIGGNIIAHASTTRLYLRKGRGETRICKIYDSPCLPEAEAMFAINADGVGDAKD
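System: hRad51 filaments on single-stranded DNA; reagent: Fluorescein- and BHQ1-tagged 47-mer duplex; compound dosing: one concentration, 10 µM final; timing: filaments 15 min 37 °C, then compound 30 min; measured by: fluorescein emission 520 nm, excitation 485 nm; benchmarks: per-plate controls and blanks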
The depositor's hits bear a star.

For C#CCOCCOCCOCCNc1nc(N2CCN(C(=O)[C@H]([C@@H](C)CC)n3cc([C@@H](N)CC(C)C)nn3)CC2)nc(N2CCN(C(=O)[C@H](Cc3cc4ccccc4[nH]3)n3cc([C@@H](N)Cc4ccc(O)cc4)nn3)CC2)n1 the results were p47phox inh 53.1* and Tb hexokinase 9.9.
Screening CCC1CC(C)(C(=O)Nc2ccc(S(N)(=O)=O)cc2)OC1=O (stereo not drawn) returned p47phox inh active, MDM2 E3 inh -17.0 and Tb hexokinase 0.9.
Screening CCCOc1ccccc1N/C(N)=N/c1nc(C)cc(C)n1 returned p47phox inh 8.5, MDM2 E3 inh -3.8, Tb hexokinase 3.5 and Rad51 HR inh -3.2.
Screening COC(=O)c1ccc2c(=O)n(Cc3ccco3)c(SCC(=O)Nc3ccccc3Cl)nc2c1 returned p47phox inh 46.1*, MDM2 E3 inh -8.8, Tb hexokinase -0.9 and Rad51 HR inh -1.8.
COc1cccc(OC)c1C(=O)NNC(=O)c1cccc(COc2ccc3c(c2)CCC3)c1 was read as p47phox inh -10.8, MDM2 E3 inh 31.2* and Tb hexokinase -2.0.
`O=C(CNC(=O)C1CCCCC1)Nc1ccccc1Cl` gave p47phox inh 53.0* and Tb hexokinase 2.3.
For CN(C)Cc1cc(O)c(CN(C)C)cc1O the results were p47phox inh 37.2*, MDM2 E3 inh -4.5, Tb hexokinase 3.5 and Rad51 HR inh -7.8.
Screening Cc1ccc(-c2nc(-c3ccccn3)sc2CC(=O)O)cc1 returned p47phox inh -5.1, Tb hexokinase -21.6 and Rad51 HR inh 46.9*.
For CC(C)NS(=O)(=O)c1ccc(Oc2ncc(C(F)(F)F)cc2Cl)cc1 the results were p47phox inh 2.1, MDM2 E3 inh -12.4, Tb hexokinase 1.8 and Rad51 HR inh -9.9.
For CCOC(=O)Nc1ccc(C)cc1C the results were p47phox inh 117.0*, MDM2 E3 inh -24.2, Tb hexokinase 5.2 and Rad51 HR inh -0.3.
Screening CCc1ccc(S(=O)(=O)/N=C2/C=C(Sc3ncn[nH]3)C(=O)c3ccccc32)cc1 returned p47phox inh 55.2*, MDM2 E3 inh 15.2, Tb hexokinase 37.7 and Rad51 HR inh 4.0.
Screening O=C(O)CCC(=O)N1CCOc2ccc(Cl)cc21 returned p47phox inh 36.8*, MDM2 E3 inh -5.3, Tb hexokinase -0.1 and Rad51 HR inh -13.0.
Screening Cc1ccc(C(=O)COC(=O)c2ccc(-c3cnc4ccccc4n3)cc2)cc1C returned p47phox inh -12.7, MDM2 E3 inh -10.1, Tb hexokinase -3.5 and Rad51 HR inh -1.2.
For CCOC(=O)c1cnc2ccc(C(=O)OC)cc2c1Nc1cccc(C(=O)O)c1 the results were p47phox inh 41.9*, MDM2 E3 inh -5.7, Tb hexokinase -22.4 and Rad51 HR inh -3.9.
For C=C1CCN(c2ccc(C(=O)NCCC)cc2[N+](=O)[O-])CC1 the results were Rad51 HR inh 3.8.
O=C(CN1CCC(NC(=O)c2ccc(F)cc2)CC1)NCc1ccccc1F was read as p47phox inh 49.8*, MDM2 E3 inh -21.0, Tb hexokinase 5.7 and Rad51 HR inh -2.1.
For O=S(=O)(CC(O)CS(=O)(=O)c1ccc(Cl)cc1)c1ccccc1 (stereo not drawn) the results were p47phox inh -9.5, MDM2 E3 inh -16.6, Tb hexokinase -7.9 and Rad51 HR inh 28.6.
`CCOC(=O)C1(CCCc2ccccc2)CCN(Cc2cn(CC)nc2C)CC1` gave p47phox inh 8.8, MDM2 E3 inh -32.7 and Tb hexokinase -6.3.
For Cc1ccc(CSc2nnc(C)c(=O)[nH]2)cc1 the results were p47phox inh 67.1*, MDM2 E3 inh -7.7, Tb hexokinase 2.3 and Rad51 HR inh 0.1.
Screening CC(=O)Nc1ccc(C(=O)Nc2cccc(-c3cnc4ccccc4n3)c2)cc1 returned p47phox inh 33.3*, MDM2 E3 inh -44.5, Tb hexokinase -10.4 and Rad51 HR inh 0.9.
Screening COC(=O)c1cccc(Cn2nnc3ccccc3c2=O)c1 returned p47phox inh 114.0*, MDM2 E3 inh -4.7, Tb hexokinase 0.2 and Rad51 HR inh -3.3.
For Cc1cccc(-n2c(SCC(=O)NCc3ccc4c(c3)OCO4)nc3ccccc3c2=O)c1 the results were p47phox inh -17.4, MDM2 E3 inh -0.6, Tb hexokinase 33.8 and Rad51 HR inh -2.4.
For Cn1c(CNC(=O)c2ccco2)nnc1SCC(=O)N1c2ccccc2Sc2ccccc21 the results were p47phox inh -7.5, MDM2 E3 inh 30.0*, Tb hexokinase -7.1 and Rad51 HR inh -4.3.
Screening Cc1nc(NC(=O)c2cccc(-c3cc4ccccc4oc3=O)c2)ccc1Br returned p47phox inh 40.6*, MDM2 E3 inh -13.1, Tb hexokinase 16.2 and Rad51 HR inh -2.4.
Screening COc1cc(C(F)(F)F)nc(-c2ccccn2)n1 returned p47phox inh -6.8, MDM2 E3 inh -4.5, Tb hexokinase -2.7 and Rad51 HR inh 8.8.
For Cc1cc(C)nc(SCc2ccc(C(=O)NNC(=O)Nc3cccc(Cl)c3)cc2)n1 the results were p47phox inh 31.9*, MDM2 E3 inh -4.1, Tb hexokinase 10.9 and Rad51 HR inh -3.5.
`CCOC(=O)c1ccc(-c2ccc(/C=N/NC(=O)CN(c3ccccc3Cl)S(C)(=O)=O)o2)cc1` gave p47phox inh -40.5, MDM2 E3 inh -9.6, Tb hexokinase -14.5 and Rad51 HR inh -8.3.
Screening O=C(Nc1ccccc1N1CCCC1)c1cccc(-c2cc3ccccc3oc2=O)c1 returned p47phox inh -26.5, MDM2 E3 inh -6.3, Tb hexokinase -2.3 and Rad51 HR inh 26.3.
For COC(=O)c1ccc2c(=O)n(Cc3ccco3)c(SCC(=O)Nc3cc(C)on3)nc2c1 the results were p47phox inh 0.2, MDM2 E3 inh -10.4, Tb hexokinase -2.3 and Rad51 HR inh 7.0.
O=C(NC(c1ccc(Cl)cc1)c1cc(Cl)c2cccnc2c1O)c1cccnc1 (stereo not drawn) was read as p47phox inh 31.7*, MDM2 E3 inh -4.7, Tb hexokinase 6.3 and Rad51 HR inh 22.3.
COc1ccc(N2CCN(C(=O)C3CCCN(S(=O)(=O)c4c(C)noc4C)C3)CC2)cc1 (stereo not drawn) was read as p47phox inh -8.2, MDM2 E3 inh -17.4, Tb hexokinase -6.5 and Rad51 HR inh 4.1.
`Cc1cc(=O)n2[nH]cnc2n1` gave p47phox inh -8.2, MDM2 E3 inh -65.8, Tb hexokinase -4.7 and Rad51 HR inh 4.0.
`CSc1nsc(/C=C/Nc2ccc(Cl)cc2)c1C#N` gave p47phox inh -38.6, MDM2 E3 inh -2.5, Tb hexokinase -1.1 and Rad51 HR inh -64.3.
`CCc1n[nH]c(=O)n1Cn1c(CC)n[nH]c1=O` gave p47phox inh 36.5*, MDM2 E3 inh -4.3, Tb hexokinase -6.0 and Rad51 HR inh 4.8.
For CCOC(=O)C1=C(c2ccccc2)O/C(=C(\C(=O)OC)C(F)(F)F)S1 the results were p47phox inh -3.4, MDM2 E3 inh -6.4, Tb hexokinase -3.4 and Rad51 HR inh 4.4.

Source: PubChem BioAssay
